This is a sample that favours compounds with a hit; in the whole collection about 1.9% have one here.
Tb MetRS inh = T. brucei MetRS inhibitors, primary screen, biochemical, luminescence; methionyl-tRNA synthetase (Trypanosoma brucei brucei); purified T. brucei MetRS, ATP depletion, Kinase-Glo luminescence; inhibition, % at 11.9 µM; 360,000 compounds, 0.4% hits; AID 624268, 2012;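 active = inhibition above a per-plate cutoff of the control wells' mean inhibition plus 3 SD, cut at about 5.5% in these data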;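 note: 0% = DMSO wells median and 100% = median of wells with control inhibitor compound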
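Dosing: 11.9 µM compound single dose, 0.9% DMSO; Assay system: purified T. brucei MetRS enzyme; Measured by: Kinase-Glo luciferase luminescence reporting remaining unconsumed ATP; Schedule: 15 min plus 2 h at 25 °C.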
DAGLB inhibitor = DAGLB lipase inhibitors, primary screen, biochemical, fluorescence, HTS; Diacylglycerol lipase-beta (Homo sapiens), Q8NCG7; HEK293T DAGLB membrane lysate, EnzChek fluorogenic substrate; inhibition, % at 5.17 µM; 340,000 compounds, 0.059% hits; AID 504411, 2011; in the data active = inhibition above about 34%;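 note: 0% = enzyme with vehicle and 100% = wells lacking enzyme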
PLCb3 inh = human PLC-beta3 inhibitors, primary screen, biochemical, fluorescence; inhibition, % at 12.2 µM; Purified PLC-beta3, fluorogenic substrate; 370,000 compounds, 0.18% hits; 1-phosphatidylinositol 4,5-bisphosphate phosphodiesterase beta-3 (Homo sapiens), Q01970; AID 720704, 2013; in the data active = inhibition above about 11%;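 note: 0% = median of compound wells on plate and 100% = full blocker control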
Target sequence (Q01970 whole entry, looked up): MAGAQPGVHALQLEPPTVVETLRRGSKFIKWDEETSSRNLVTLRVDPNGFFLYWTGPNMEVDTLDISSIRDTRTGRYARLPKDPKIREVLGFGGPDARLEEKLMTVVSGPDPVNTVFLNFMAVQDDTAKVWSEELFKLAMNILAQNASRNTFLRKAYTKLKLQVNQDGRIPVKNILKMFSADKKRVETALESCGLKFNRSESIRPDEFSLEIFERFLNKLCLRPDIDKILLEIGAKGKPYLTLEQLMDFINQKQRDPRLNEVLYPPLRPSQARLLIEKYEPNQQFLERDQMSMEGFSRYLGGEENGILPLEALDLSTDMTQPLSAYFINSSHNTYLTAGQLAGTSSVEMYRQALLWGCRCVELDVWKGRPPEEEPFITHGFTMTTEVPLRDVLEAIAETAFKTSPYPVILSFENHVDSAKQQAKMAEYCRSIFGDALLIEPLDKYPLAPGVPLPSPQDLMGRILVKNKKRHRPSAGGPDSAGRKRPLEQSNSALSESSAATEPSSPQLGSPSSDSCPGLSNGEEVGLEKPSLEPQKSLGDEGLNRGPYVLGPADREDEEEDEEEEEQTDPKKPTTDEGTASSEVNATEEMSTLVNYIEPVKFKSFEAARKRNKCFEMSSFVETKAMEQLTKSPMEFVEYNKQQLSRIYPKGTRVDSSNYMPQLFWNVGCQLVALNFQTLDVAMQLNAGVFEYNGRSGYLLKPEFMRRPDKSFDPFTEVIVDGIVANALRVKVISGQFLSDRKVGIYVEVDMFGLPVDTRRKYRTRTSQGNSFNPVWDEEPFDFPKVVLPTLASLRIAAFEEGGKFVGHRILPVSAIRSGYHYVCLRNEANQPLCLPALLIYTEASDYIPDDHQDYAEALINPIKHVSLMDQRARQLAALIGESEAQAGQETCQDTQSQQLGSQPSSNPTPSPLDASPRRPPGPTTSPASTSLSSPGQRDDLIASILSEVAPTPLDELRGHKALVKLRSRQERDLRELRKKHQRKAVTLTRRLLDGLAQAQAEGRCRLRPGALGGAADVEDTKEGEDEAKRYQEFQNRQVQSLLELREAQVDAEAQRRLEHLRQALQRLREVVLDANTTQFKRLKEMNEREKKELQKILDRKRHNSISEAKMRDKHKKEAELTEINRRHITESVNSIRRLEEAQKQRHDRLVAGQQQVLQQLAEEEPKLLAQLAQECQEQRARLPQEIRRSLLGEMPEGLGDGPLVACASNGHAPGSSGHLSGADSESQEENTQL
PLC-gamma1 inh = PLC-gamma1 enzyme inhibitors, primary screen, biochemical, fluorescence, purified enzyme | 1-phosphatidylinositol 4,5-bisphosphate phosphodiesterase gamma-1 (Homo sapiens), P19174 | fluorogenic substrate | inhibition, % at 12.2 µM | 370,000 compounds, 0.84% hits; in the data active = inhibition above about 9.5%
sPLA2-III inh = human group III sPLA2 inhibitors, primary screen, biochemical, QFRET, BODIPY PC-A2 liposome substrate | Group 3 secretory phospholipase A2 (Homo sapiens), Q9NZ20 | QFRET BODIPY PC-A2 liposome hydrolysis, fluorescence | inhibition, % at 12.2 µM | 370,000 compounds, 0.56% hits | AID 743126, 2013;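 active = inhibition above mean plus 3 SD of compounds lying within the high and low control bounds, cut at about 19% in these data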;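 note: 0% = median of test compound wells and 100% = no enzyme DMSO wells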
sPLA2 confirm = human group III sPLA2 inhibitors, confirmation, biochemical, QFRET, triplicate; shares compounds with sPLA2-III inh; recombinant hGIII-sPLA2, BODIPY PC-A2 QFRET fluorescence; inhibition, % at 12.2 µM; 2,000 compounds, 34% hits; AID 743280, 2014;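 active = mean inhibition across triplicates above the hit cutoff set in the earlier primary screen, cut at about 19% in these data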;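 note: 0% = enzyme with DMSO and 100% = DMSO wells lacking enzyme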
535nm interf = 535nm fluorescence optical interference, confirmation, artefact control for HGIII-sPLA2 inhibitor project, biochemical, QFRET | inhibition, % at 12.2 µM | shares compounds with sPLA2-III inh | BODIPY FL product fluorescence interference | 2,000 compounds, 8.5% hits | AID 743282, 2014;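 active = average inhibition above the solvent-only control mean plus 3 SD, cut at about 6% in these data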;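 note: 0% = DMSO with substrate plus product and 100% = DMSO with substrate alone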
BODIPY interf DR = 535nm fluorescence optical interference, dose response, artefact control for HGIII-sPLA2 inhibitor project, biochemical, QFRET. 240 tested, under 10 active. BODIPY FL product fluorescence interference, cell-free. AID 743455, 2014. IC50, µM. shares compounds with sPLA2-III inh;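 active = IC50 at or below 10 µM; inactive = IC50 above 10 µM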
Active calls of the source: *; i = inactive; x = no result shown.

SMILES	Tb MetRS inh	DAGLB inhibitor	PLCb3 inh	PLC-gamma1 inh	sPLA2-III inh	sPLA2 confirm	535nm interf	others
COCCCN1C(=O)C(CC(=O)NCc2ccco2)CC(C(=O)N2CCOCC2)=C1C (stereo not given)	-0.1	-0.9	-0.2	-0.3	20.5*	0.5	0.1
CN(C)c1ccc(Nc2ccc([N+](=O)[O-])cn2)cc1	-0.2	20.2	1.6	7.7	39.2*	44.3*	6.5*
COc1cccc(C=NNC(=O)C(C)SC(C)C(=O)NN=Cc2cccc(OC)c2)c1 (stereo not given)	-0.1	-0.3	3.7	0.0	0.2	x	x
COc1ccc(-c2cc(C(=O)NN=Cc3ccccc3[N+](=O)[O-])[nH]n2)cc1	x	x	0.8	-1.7	5.1	x	x
COc1ccc(CC(N)c2csc(NC(=O)NCCc3ccc(OC)c(OC)c3)n2)cc1 (stereo not given)	-0.2	x	2.8	1.2	1.6	x	x
O=[N+]([O-])c1ccc(N2CCN(c3ccccc3O)CC2)cc1	-0.5	2.3	-18.4	2.5	-0.1	x	x
CCCCNc1nc2c(S(=O)(=O)c3ccccc3)nnn2c2ccccc12	3.0	1.0	-0.4	3.4	19.5*	4.0	-6.2
CC(=O)Nc1ccc(NC(C)=C(C#N)C#N)cc1	-0.5	-6.8	1.4	-1.6	19.7*	-1.5	-2.6
Oc1c(C=Nc2ccccc2)sc(=S)n1Cc1ccccc1	-0.4	-4.9	-1.6	-1.5	-7.1	x	x
Oc1c(CN2CCCCC2)ccc2cccnc12	-0.3	7.5	-3.9	-6.2	20.7*	0.9	-44.3
CC(=O)/C(=N\Nc1cccc(Cl)c1)Sc1nnc(-c2ccccc2)n1-c1ccccc1	-0.7	-3.4	1.8	3.3	19.5*	6.6	-3.4
Cc1ccc(NC(=S)NNC(=O)c2c(Cl)c(C)nn2C)cc1	-0.1	2.5	2.4	-1.2	-0.1	x	x
Oc1ccccc1/C=N/NC(=S)NC1CC2CCC1C2 (stereo not given)	-0.5	4.7	-97.0	-82.2	28.3*	17.7	7.3*
Cc1cc(C(=O)NN=Cc2cccc(O)c2)n[nH]1	x	x	1.5	-1.0	3.3	x	x
Fc1ccc(-n2c(-c3cc(C4CC4)[nH]n3)n[nH]c2=S)cc1Cl	-0.9	-0.3	-8.9	-2.0	27.6*	23.5*	0.5
COC(=O)[C@]12C[C@H](CC(=O)NCCCCc3ccccc3)C(=O)N(Cc3ccc4c(c3)OCO4)C1=C[C@H](C(C)C)O[C@@H]2C1CC1	x	x	0.4	3.0	-5.0	x	x
CCN(CC)C(=O)c1ccc2sc([C@H]3C[C@H](O)[C@@H](CO)O3)nc2c1	0.4	x	-3.7	0.2	22.2*	3.8	-6.2
O=C(OCc1cn(Cc2ccc(F)c(F)c2)nn1)N1CCOCC1	x	x	-6.3	2.4	19.4*	-2.6	-1.7
CC(=O)OCC(=O)[C@@]1(O)CC[C@H]2[C@@H]3CCC4=CC(=O)C=C[C@]4(C)[C@H]3C(=O)C[C@@]21C	-0.1	0.2	-3.2	1.4	-4.6	x	x
Cc1ccc(NC(=S)NC2CCCC2)c(C)c1	-0.1	0.7	-2.0	2.9	19.3*	16.8	-1.9
CCOC1(C)OCC(=O)[C@]2(CCC3C4CCC5=CC(=O)C=CC5(C)C4C(=O)CC32C)O1 (stereo not given in full)	-0.2	-0.9	-1.4	-2.1	19.4*	0.2	-15.3
COc1ccc(NC(=O)N(C)[C@H]2C[C@H]3c4[nH]c5ccccc5c4CCN3C(=O)[C@H]2CO)cc1	0.4	1.0	-336.6	-268.4	-2.1	x	x
COc1ccc(/C=N/NC(N)=S)cc1	-0.8	1.7	-11.1	5.1	21.2*	2.2	-8.6
CCOC(=O)c1[nH]c(=S)n(-c2ccccc2)c1C(=O)OCC	-0.4	-0.6	-5.0	-1.8	24.7*	18.4	0.3
COc1ccc(/C=N/NC(=O)c2cc[n+]([O-])cc2)cc1OC	-0.1	1.2	x	x	x	x	x
SMILES	Tb MetRS inh	DAGLB inhibitor	PLCb3 inh	PLC-gamma1 inh	sPLA2-III inh	sPLA2 confirm	535nm interf	others
N#Cc1ccc(NC(=O)OC2CC3CC2[C@H]2CCCCN2C3)cc1 (stereo not given in full)	x	x	-1.9	-4.5	3.9	x	x
Nc1nc(Cl)cc(N2CCCC2)n1	-0.1	-0.5	-5.7	-0.1	-1.5	x	x
COc1ccc(/C=N\NC(=O)Cc2cccs2)c(OC)c1OC	x	x	1.2	-0.7	-2.5	x	x
Cc1ccccc1Nc1nc(N)nc(CCl)n1	0.2	-3.0	-8.8	2.9	19.6*	3.3	-7.8
CN(C)S(=O)(=O)c1cccc(NC(=S)NNC(=O)c2cc3ccccc3cc2O)c1	2.6	11.9	-433.4	-342.9	37.1*	35.9*	13.2*
Cc1ccc(S(=O)(=O)NC[C@H]2CN(S(=O)(=O)c3ccc(C)cc3)[C@@H](Cc3ccccc3)CO2)cc1	x	x	-0.7	0.4	-15.7	x	x
O=C(NC(=S)Nc1ccc(S(=O)(=O)N2CCCCC2)cc1)c1cccs1	0.1	-3.6	1.9	0.6	19.2*	19.3*	-3.8
COc1ccc(-c2sc3ccccc3c2/C=C/c2ccc(N)cc2)cc1	0.0	0.2	i	-412.1	21.6*	28.1*	13.2*
Cc1[nH]c2ccccc2c1CC(=O)Nc1ccc(Nc2cccnc2)c(-c2ccc(Oc3ccccc3)cc2)c1	x	x	-6.2	-6.7	-4.5	x	x
CCOC(=O)C(=O)NNc1ccc(F)cc1	-1.2	x	-2.1	-2.5	21.2*	-2.4	-3.6
CC1CCN(c2ccc(C(=O)O)cc2NS(=O)(=O)c2ccc(C(C)(C)C)cc2)CC1	x	x	-10.0	2.1	-36.9	x	x
O=C(NCc1ccc(Cl)cc1)C(=O)NCC(c1ccco1)N1CCOCC1 (stereo not given)	0.1	1.7	-7.1	5.3	19.7*	0.4	-16.1
CN[C@H]1C[C@H]2c3[nH]c4c(-c5cccc(C)c5)cccc4c3CCN2C[C@H]1[C@H](C)O	x	x	-118.8	-97.7	-6.5	x	x
CC(C)C[C@H](NC(=O)N1CCOCC1)C(=O)N1CCC[C@H]1C(=O)NCc1ccccc1	x	x	2.3	-0.7	14.2	x	x
COc1cccc(C2CC=C(C(=O)O)CN2S(=O)(=O)c2ccc(C)cc2)c1 (stereo not given)	x	x	-1.5	-3.1	1.6	x	x
Cc1ccc(C2CCN(C(=S)NC(C)C)C2)cc1 (stereo not given)	-0.3	-3.0	-10.8	3.5	22.6*	17.9	-7.3
S=c1[nH]nc(-c2n[nH]c3c2CCC3)n1N=Cc1c[nH]c2ccccc12	x	x	2.0	2.9	1.4	x	x
